The values that follow come from ChEMBL document CHEMBL1148492, “Synthesis and structure-activity relationship study of potent cytotoxic analogues of the marine alkaloid Lamellarin D” (2006).

Activity calls are given as the source filed them. The rule behind the calls is not given here.

Test [1] relates to A549. As to the kind of experiment: Antiproliferative activity against human A549 cell line after 72 hrs by SRB assay at 10 ug/mL. In kind it is functional, cell-based.
Test [2] relates to HT-29. In words: Antiproliferative activity against human HT29 cell line after 72 hrs by SRB assay at 10 ug/mL. In kind it is functional, cell-based. (In general: Sulforhodamine B stains cellular protein and so reports cell mass.)
For test [3], the system named is MDA-MB-231. As to the kind of experiment: Antiproliferative activity against human MDA-MB-231 cell line after 72 hrs by SRB assay at 10 ug/mL. In kind it is functional, cell-based.
For test [4], the system named is A549. In words: Antiproliferative activity against human A549 cell line after 72 hrs by SRB assay. In kind it is functional. Particulars: A549, 72 h. The procedure, abridged:
(§1)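 Cells seeded at 5×10³/well in RPMI and allowed to attach in drug-free medium for 18 h. Compounds were added in DMSO/H2O (3:7) and exposure was continuous for 72 h. Cells were then fixed with cold 50% TCA for 60 min at 4°C, stained with 0.4% SRB in 1% acetic acid for 10 min at room temperature, solubilized in Tris, and OD was read at 490 nm. GI50 was derived from 100×[(T−T0)/(C−T0)]=50.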

Test [5] relates to MDA-MB-231. In words: Antiproliferative activity against human MDA-MB-231 cell line after 72 hrs by SRB assay. In kind it is functional. Particulars: MDA-MB-231, 72 h. A digest of the protocol: as §1
In test [6] the test system is HT-29. As to the kind of experiment: Antiproliferative activity against human HT29 cell line after 72 hrs by SRB assay. Particulars: HT-29, 72 h. It is filed as functional. A digest of the protocol:
as §1

On to `COC(=O)c1c(-c2ccc(O)cc2O)c(-c2cccc(O)c2)c2n1CCc1cc(O)c(OC)cc1-2`, for which the result with A549 [1], with HT-29 [2] and with MDA-MB-231 [3] was inactive.
In general, GI50 refers to the concentration that inhibits growth by half. High values mean less potent growth inhibition, low ones more potent growth inhibition. As to `COC(=O)c1c(-c2ccc(O)c(OC)c2)c(-c2ccc(O)c(OC)c2)c2n1CCc1cc(O)c(OC)cc1-2`, the GI50 in the test on A549 [4] was 14.3 µM; in the test with MDA-MB-231 [5], 8.5 µM. For the same compound, the result in the test on HT-29 [2] was inactive.
Regarding `COC(=O)c1cc(-c2cc(OC)ccc2OC)c2n1CCc1cc(O)c(OC)cc1-2`, the result in the test on A549 [1] and in the test on HT-29 [2] was inactive. This compound also yielded a GI50 in the test on MDA-MB-231 [5] of 12.7 µM.
With `COC(=O)c1c(-c2cc(OC)c(O)cc2O)c(-c2ccc(O)c(OC)c2)c2n1CCc1cc(O)c(OC)cc1-2`, the GI50 was found to be 5 µM in the test with A549 [4], 17.1 µM with HT-29 [6] and 3.1 µM in the test with MDA-MB-231 [5].
The matching figures for `COC(=O)c1c(-c2ccc(O)c(OC)c2)c(-c2ccc(O)c(OC)c2)c2c3cc(OC)c(O)cc3ccn12`: 7.1 µM, 8.1 µM and 7.5 µM.
Take `COC(=O)c1cc(-c2cccs2)c2c3cc(OC)c(O)cc3ccn12`: the result in the test with A549 [1] and with HT-29 [2] was inactive. For the same compound, in the test with MDA-MB-231 [5], halving of growth (GI50) required 26.3 µM.
On to `COC(=O)c1c(-c2ccc(O)cc2)c(-c2ccc(O)c(OC)c2)c2c3cc(OC)c(O)cc3ccn12`, for which the GI50 in the test with A549 [4] was determined as 9.8 µM; with HT-29 [6] it was 10.1 µM; with MDA-MB-231 [5], 15 µM.
For the compound `COC(=O)c1c(-c2ccc(OC)cc2)c(-c2ccc(OC)cc2)c2c3cc(OC)c(O)cc3ccn12`, the outcome with A549 [1] was inactive. Also, the GI50 in the test on HT-29 [6] was 9.7 µM; with MDA-MB-231 [5], 9.9 µM.
In the case of `COC(=O)c1cc(-c2ccc(O)c(OC)c2)c2n1CCc1cc(OC(C)C)c(OC)cc1-2`, the GI50 amounted to 20.3 µM in the test with A549 [4], 18.1 µM with HT-29 [6] and 19 µM in the test on MDA-MB-231 [5].
For `COC(=O)c1cc(-c2ccc(N(C)C)cc2)c2n1CCc1cc(O)c(OC)cc1-2`, the outcome in the test on A549 [1], in the test on HT-29 [2] and in the test with MDA-MB-231 [3] was inactive.
For `COC(=O)c1c(-c2cc(OC)c(O)cc2O)c(-c2ccc(O)c(OC)c2)c2c3cc(OC)c(O)cc3ccn12`, the GI50 was found to be 0.45 µM in the test with A549 [4], 7.9 µM in the test on HT-29 [6] and 0.71 µM in the test on MDA-MB-231 [5].
In the case of `COC(=O)c1c(-c2ccc(OC(F)(F)F)cc2)c(-c2ccc(OC(F)(F)F)cc2)c2c3cc(OC)c(O)cc3ccn12`, the result with A549 [1], in the test with HT-29 [2] and in the test on MDA-MB-231 [3] was inactive.
As for `COC(=O)c1cc(-c2ccc(O)c(OC)c2)c2c3cc(OC)c(O)cc3ccn12`, the GI50 in the test on A549 [4] is 10.9 µM; in the test with HT-29 [6] it was 23.9 µM; in the test with MDA-MB-231 [5], 11.2 µM.
Turning to `COC(=O)c1c(-c2cc(OC)c(O)cc2OC)c(-c2ccc(O)c(OC)c2)c2n1CCc1cc(O)c(OC)cc1-2`, the GI50 in the test on A549 [4] worked out at 8.9 µM; in the test on MDA-MB-231 [5], 7.6 µM. Besides, the result with HT-29 [2] was inactive.
The matching figures for `COC(=O)c1cc(-c2cc(OC)ccc2OC)c2c3cc(OC)c(O)cc3ccn12`: 13.3 µM, 19.9 µM and “inactive”.
For `COC(=O)c1c(-c2ccc(OC)cc2)c(-c2ccc(OC)cc2)c2n1CCc1cc(O)c(OC)cc1-2`, the GI50 in the test with A549 [4] was 9.2 µM; with HT-29 [6] it was 10.3 µM; in the test on MDA-MB-231 [5], 14.4 µM.
Consider `COC(=O)c1c(-c2cccc([N+](=O)[O-])c2)c(-c2cccc([N+](=O)[O-])c2)c2c3cc(OC)c(O)cc3ccn12`, for which the result in the test on A549 [1] was inactive. Moreover, the GI50 is 8.9 µM in the test with HT-29 [6] and 18.3 µM with MDA-MB-231 [5].
For the compound `COC(=O)c1c(-c2cc(OC)c(OC)c(OC)c2)c(-c2cc(OC)c(OC)c(OC)c2)c2c3cc(OC)c(O)cc3ccn12`, the outcome with A549 [1], in the test with HT-29 [2] and in the test on MDA-MB-231 [3] was inactive.
On to `COC(=O)c1cc(-c2ccc(N(C)C)cc2)c2n1CCc1cc(OC(C)C)c(OC)cc1-2`, for which the outcome in the test on A549 [1], in the test with HT-29 [2] and with MDA-MB-231 [3] was inactive.
As to `COC(=O)c1cc(-c2ccc(OC(C)C)c(OC)c2)c2n1CCc1cc(OC(C)C)c(OC)cc1-2`, the result in the test on A549 [1], in the test with HT-29 [2] and with MDA-MB-231 [3] was inactive.
For the compound `COC(=O)c1c(-c2cc(OC)c(O)cc2OC)c(-c2ccc(O)c(OC)c2)c2c3cc(OC)c(O)cc3ccn12`, the outcome in the test with A549 [1], in the test on HT-29 [2] and with MDA-MB-231 [3] was inactive.
With `COC(=O)c1c(-c2ccc(O)cc2)c(-c2ccc(O)cc2)c2c3cc(OC)c(O)cc3ccn12`, the GI50 was 3.5 µM with A549 [4], 9.8 µM in the test on HT-29 [6] and 4.1 µM with MDA-MB-231 [5].
As to `COC(=O)c1c(-c2ccc(OC)c(OC)c2)c(-c2ccc(OC)c(OC)c2)c2n1CCc1cc(O)c(OC)cc1-2`, the values for the GI50 with A549 [4] and with MDA-MB-231 [5] were 11.2 µM and 7.7 µM, respectively. Moreover, the result with HT-29 [2] was inactive.
As for `COC(=O)c1cc(-c2ccc(O)c(OC)c2)c2n1CCc1cc(O)c(OC)cc1-2`, the GI50 in the test with A549 [4] turned out to be 14.2 µM; with HT-29 [6], 18 µM; in the test on MDA-MB-231 [5], 22.3 µM.
As for `COC(=O)c1cc(-c2cc(OC)c(OC)c(OC)c2)c2c3cc(OC)c(O)cc3ccn12`, the outcome in the test on A549 [1], in the test on HT-29 [2] and in the test on MDA-MB-231 [3] was inactive.
`COC(=O)c1c(-c2ccc(O)cc2)c(-c2ccc(O)cc2)c2n1CCc1cc(O)c(OC)cc1-2`: the outcome in the test with A549 [1], in the test with HT-29 [2] and in the test with MDA-MB-231 [3] was inactive.
Take `COC(=O)c1c(-c2cccs2)c(-c2cccs2)c2c3cc(OC)c(OC(C)C)cc3ccn12`: the outcome with A549 [1], with HT-29 [2] and with MDA-MB-231 [3] was inactive.
For `COC(=O)c1c(-c2cc(O)c(O)cc2O)c(-c2cc(OC)ccc2OC)c2c3cc(OC)c(O)cc3ccn12`, the GI50 in the test on A549 [4] was determined as 4.7 µM; in the test on HT-29 [6], 7.1 µM; in the test with MDA-MB-231 [5] it was 3.2 µM.
Turning to `COC(=O)c1c(-c2ccc(OC(F)(F)F)cc2)c(-c2ccc(OC(F)(F)F)cc2)c2n1CCc1cc(O)c(OC)cc1-2`, the outcome with A549 [1], with HT-29 [2] and in the test on MDA-MB-231 [3] was inactive.
`COC(=O)c1c(-c2ccc(OC)c(OC)c2O)c(-c2cccc(O)c2)c2n1CCc1cc(O)c(OC)cc1-2`: the values for the GI50 with A549 [4] and in the test on MDA-MB-231 [5] were 14.7 µM and 15.7 µM, respectively. In the test with HT-29 [2], the result was inactive.
`COC(=O)c1c(-c2cc(O)c(O)cc2O)c(-c2cc(OC)ccc2OC)c2n1CCc1cc(O)c(OC)cc1-2`: the GI50 in the test with A549 [4] was found to be 13.7 µM; in the test with HT-29 [6] it was 8.4 µM; in the test with MDA-MB-231 [5], 10.5 µM.
For `COC(=O)c1c(-c2cccc(O)c2)c(-c2cccc(O)c2)c2c3cc(OC)c(O)cc3ccn12`, the figures for the GI50 with A549 [4], in the test on HT-29 [6] and with MDA-MB-231 [5] were 6.3 µM, 18.4 µM and 7.2 µM, respectively.
On the same counts, the results for `COC(=O)c1c(-c2cccc([N+](=O)[O-])c2)c(-c2cccc([N+](=O)[O-])c2)c2n1CCc1cc(O)c(OC)cc1-2` are 18 µM, 11.3 µM and 10.1 µM.
In the case of `COC(=O)c1c(-c2cccs2)c(-c2cccs2)c2n1CCc1cc(OC(C)C)c(OC)cc1-2`, the result with A549 [1], with HT-29 [2] and in the test on MDA-MB-231 [3] was inactive.
As for `COC(=O)c1c(-c2ccc(O)cc2O)c(-c2cccc(O)c2)c2c3cc(OC)c(O)cc3ccn12`, the GI50 amounted to 20.8 µM with A549 [4] and 10.6 µM in the test with MDA-MB-231 [5]. In addition, the result with HT-29 [2] was inactive.
In the case of `COC(=O)c1c(-c2ccc(OC)c(OC)c2)c(-c2ccc(OC)c(OC)c2)c2c3cc(OC)c(O)cc3ccn12`, the result in the test with A549 [1], in the test on HT-29 [2] and with MDA-MB-231 [3] was inactive.
As for `COC(=O)c1c(-c2cccs2)c(-c2cccs2)c2c3cc(OC)c(O)cc3ccn12`, the results for the GI50 with A549 [4] and in the test on MDA-MB-231 [5] were 20.4 µM and 19.7 µM, respectively. Moreover, the outcome in the test with HT-29 [2] was inactive.
As for `COC(=O)c1c(-c2ccc(O)c(OC)c2)c(-c2ccc(O)c(OC)c2)c2n1CCc1cc(OC(C)C)c(OC)cc1-2`, the GI50 is 14.7 µM in the test on A549 [4], 6.9 µM in the test on HT-29 [6] and 7.1 µM in the test on MDA-MB-231 [5].
Consider `COC(=O)c1c(-c2ccc(OC)c(OC)c2)c(-c2ccc(O)c(OC)c2)c2c3cc(OC)c(O)cc3ccn12`, for which the result with A549 [1], with HT-29 [2] and in the test on MDA-MB-231 [3] was inactive.
With `COc1cc(-c2c3c4cc(OC)c(O)cc4oc(=O)c3n3ccc4cc(O)c(OC)cc4c23)ccc1O` [LAMELLARIN D], the GI50 came out at 0.2 µM in the test with A549 [4], 5.1 µM in the test on HT-29 [6] and 0.25 µM in the test on MDA-MB-231 [5].
Take `COC(=O)c1c(-c2ccc(N(C)C)cc2)c(-c2ccc(N(C)C)cc2)c2n1CCc1cc(O)c(OC)cc1-2`: the outcome in the test on A549 [1] and in the test with HT-29 [2] was inactive. Further, it took 13.7 µM to inhibit growth in the test with MDA-MB-231 [5] by half (GI50).
As to `COC(=O)c1c(-c2cc(OC)c(OC(C)C)cc2OC(C)C)c(-c2ccc(OC(C)C)c(OC)c2)c2n1CCc1cc(OC(C)C)c(OC)cc1-2`, the result in the test with A549 [1], in the test with HT-29 [2] and in the test on MDA-MB-231 [3] was inactive.
Regarding `COC(=O)c1c(-c2ccc(OC)c(OC)c2)c(-c2ccc(OC)c(OC)c2)c2n1CCc1cc(OC(C)C)c(OC)cc1-2`, the GI50 in the test with A549 [4] stood at 0.81 µM; in the test on HT-29 [6], 1 µM; with MDA-MB-231 [5], 0.98 µM.
